In the library only some 5.7% were active in any assay of this set; here they are far more common.
Mdm2-MdmX inh – disrupts the human Mdm2-MdmX interaction; inhibition, % at 8 µM; actives 3% (n = 330,000); SaOS-2 split-luciferase Mdm2/MdmX complementation, luminescence;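 active = inhibition of at least 50% at 8 µM in the primary screen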
Target sequence (O15151 whole entry, looked up): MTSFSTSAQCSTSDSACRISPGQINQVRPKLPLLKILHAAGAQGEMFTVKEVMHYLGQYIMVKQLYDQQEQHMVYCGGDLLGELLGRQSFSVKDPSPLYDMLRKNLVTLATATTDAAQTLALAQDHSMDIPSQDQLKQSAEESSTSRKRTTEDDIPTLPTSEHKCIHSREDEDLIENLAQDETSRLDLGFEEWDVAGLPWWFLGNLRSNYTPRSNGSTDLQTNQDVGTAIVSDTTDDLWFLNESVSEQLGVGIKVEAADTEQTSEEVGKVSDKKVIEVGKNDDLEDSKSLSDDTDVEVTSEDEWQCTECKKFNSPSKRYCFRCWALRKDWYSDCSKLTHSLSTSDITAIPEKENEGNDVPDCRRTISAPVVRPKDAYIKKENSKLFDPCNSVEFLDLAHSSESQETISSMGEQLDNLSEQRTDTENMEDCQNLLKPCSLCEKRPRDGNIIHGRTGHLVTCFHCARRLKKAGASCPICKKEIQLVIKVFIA
Target sequence (Q00987 whole entry, looked up): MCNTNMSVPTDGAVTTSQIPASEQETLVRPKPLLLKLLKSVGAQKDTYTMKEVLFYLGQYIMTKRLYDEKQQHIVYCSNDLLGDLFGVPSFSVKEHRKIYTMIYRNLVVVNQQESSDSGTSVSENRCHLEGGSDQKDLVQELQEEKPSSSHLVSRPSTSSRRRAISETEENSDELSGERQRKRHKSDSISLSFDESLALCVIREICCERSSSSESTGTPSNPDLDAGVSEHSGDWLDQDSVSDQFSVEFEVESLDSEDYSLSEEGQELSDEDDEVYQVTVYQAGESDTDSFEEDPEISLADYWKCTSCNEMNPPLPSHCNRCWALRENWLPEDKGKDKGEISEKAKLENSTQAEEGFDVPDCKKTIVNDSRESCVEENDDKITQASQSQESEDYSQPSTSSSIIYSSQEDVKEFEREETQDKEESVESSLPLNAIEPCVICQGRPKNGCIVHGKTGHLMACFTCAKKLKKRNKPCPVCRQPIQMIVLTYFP
T cruzi inh – blocks replication of Trypanosoma cruzi; actives 1.4% (n = 300,000); T. cruzi beta-gal in NIH3T3, luminescence, 90 h; inhibition, % (test concentration not listed);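 active = mean inhibition across valid replicates above about 55%, limit read from the data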;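 also: signal also drops with host cell toxicity which is not excluded here; 0% = plate median of DMSO wells and 100% = zero luminescence signal; higher percent means less beta-gal luminescence so fewer parasites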
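Incubation – ≥90 h infection period, 3 h prior cell attachment · System – NIH/3T3 fibroblasts plus reporter T. cruzi · Doses – compound pinned at 50 nL/well, DMSO · Read-out basis – percent inhibition of parasite-derived β-gal signal · Signal – luminescent β-galactosidase signal after 60 min lysis · Also added – 5000 T. cruzi trypomastigotes/well · Medium – Low-serum DMEM with 2% FBS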
SKKanGAS inh – blocks kanamycin growth of S. pyogenes SKKanGAS strain; actives 1.3% (n = 300,000); inhibition, % at 7.5 µM; BacTiter-Glo, 6 h;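 active = mean replicate score, as percent of positive control median, at least 50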;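 also: strain carries kanamycin resistance gene driven by streptokinase promoter and grows in 40 µg/ml kanamycin; loss of luminescence reflects streptokinase promoter inhibition or plain growth inhibition; 0% = median of DMSO wells and 100% = positive control at its reference dose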
Beta cell apopt – beta cell apoptosis inhibition. INS-1E cytokine-induced death, ATP luminescence, 48 h; percent of positive-control rescue, neutral wells zero. protection from apoptosis, % (test concentration not listed). actives 0.8% (n = 300,000). AID 435005;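 active = Every replicate reaches about 75%, or at least half do and their mean reaches it too, limit read from the data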;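 also: 0% = cytokine-treated negative control wells and 100% = positive control rescue; higher means more ATP so stronger rescue from cytokine killing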
CSC inhib – cancer stem cell inhibition. AID 2717. cancer stem cell-like cells viability, luminescence. inhibition, % at 7.5 µM. actives 1.1% (n = 300,000); in the data active = inhibition above about 75%; tested in HMLE shEcad cells
Calb FLC – C. albicans growth modulation with fluconazole | growth inhibition, % (no concentration beside the values) | C. albicans CaCi-2 (fluconazole-resistant clinical isolate) + fluconazole, Alamar Blue growth, 48 h | actives 0.57% (n = 300,000);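 active = growth inhibition above about 58% in most replicates, limit read from the data, passing the limit was not always enough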;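 also: all wells also contain fluconazole at 8 µg/ml as a sub-toxic cotreatment; 0% = median of DMSO wells and 100% = median of geldanamycin control wells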
Mdm2 MdmX conf – confirmation of human Mdm2/MdmX interaction inhibitors | Mdm2-MdmX binding, luminescent assay | inhibition, % at 8 µM | actives 55% (n = 10,000) | shares compounds with Mdm2-MdmX inh; in the data active = inhibition above about 40%
FLuc counter – counter-screen for Mdm2/MdmX inhibitors: full-length luciferase; shares compounds with Mdm2-MdmX inh; AID 504607; SaOS-2 full-length luciferase counterscreen, luminescence; inhibition, % at 8 µM; actives 77% (n = 6,200);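 active = mean inhibition at 8 µM reaching about 37%, which flags the compound as non-specific, limit read from the data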;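 also: p53-null SaOS-2 cells with luciferase driven by a doxycycline-inducible promoter; compound on cells about two nights before reading with doxycycline added after day one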
Active calls of the source: *; ? = inconclusive; · = no result given.

SMILES | Mdm2-MdmX inh | T cruzi inh | SKKanGAS inh | Beta cell apopt | CSC inhib | Calb FLC | Mdm2 MdmX conf | FLuc counter
CCOc1ccc(S(=O)(=O)N=C(c2ccccc2)N2CCOCC2)cc1 | 7.0 | · | · | -2.4 | -15.3 | · | · | ·
COc1ccc(OC)c(NC(=O)CN(Cc2ccc(F)cc2)C2CCCCC2)c1 | 51.7* | 23.0 | 11.8 | 100.5* | 22.7 | 12.9 | 23.3 | ·
COc1ccc2cc(CN(CC3CCCO3)C(=S)Nc3ccccc3)c(=O)[nH]c2c1 (stereo unspecified) | 51.6* | 17.4 | 7.5 | -0.8 | 6.0 | 10.3 | 51.0* | 57.4*
Cc1cc(Br)c(OCc2ccc(C(=O)N/N=C/c3ccc[nH]3)cc2)c(Br)c1 | 97.7* | · | · | 116.8* | 97.9* | · | 94.4* | 11.2
CCOC(=O)C1=C(C)NC(=S)N(C(C)=O)C1c1ccc(OC)c(OC)c1 (stereo unspecified) | 56.5* | -15.8 | 8.1 | 5.0 | 7.2 | 1.6 | 8.5 | ·
CCN1CCCC1CN(Cc1cc2ccc(C)cc2[nH]c1=O)C(=S)Nc1ccc(F)cc1 (stereo unspecified) | 60.0* | 27.2 | -10.7 | 4.8 | -6.2 | 4.1 | 34.8 | 63.3*
OC(COc1ccc2ccccc2c1)Cn1ccnc1 (stereo unspecified) | 13.9 | 48.2 | 11.4 | · | · | -2.3 | · | ·
COc1ccccc1CNC(=O)OCc1nccnc1C(=O)Nc1ccc(Br)cn1 | 54.6* | 2.1 | -2.3 | -8.8 | -1.3 | -4.0 | -6.8 | ·
CC(C)CCN(C(=O)C1CSC2(C)CCC(=O)N12)c1c(N)n(Cc2ccccc2)c(=O)[nH]c1=O (stereo unspecified) | 10.1 | -1.2 | 19.5 | -1.4 | -9.9 | 2.8 | · | ·
CCc1noc(C)c1C(=O)N1CCCC(C(=O)c2cc(F)ccc2F)C1 (stereo unspecified) | 4.5 | 2.6 | -10.5 | 1.1 | -12.0 | 15.5 | · | ·
Cc1ccc(C(NC(=O)N2CCOCC2)=C(Cl)Cl)cc1F | 50.7* | -28.3 | -1.3 | -11.5 | 40.3 | ? | 12.2 | ·
Cn1c(-c2ccccc2)c(C=O)c2ccccc21 | 19.4 | 15.5 | -3.1 | -1.4 | 2.7 | -33.9 | · | ·
CCc1cc2c3c(c(=O)oc2cc1OCC(=O)OC)CCCC3 | -6.6 | -6.1 | 1.1 | -6.8 | -9.2 | 5.8 | · | ·
Cc1nn(C(C)(C)C)c(C)c1/C=N/OC(=O)Nc1ccc(Cl)cc1 | 95.5* | 8.7 | -3.8 | -2.9 | 12.8 | -6.0 | 93.5* | 56.5*
C[C@@H](N)C(=O)NC[C@H]1CC[C@H](C(=O)N[C@@H](Cc2ccccc2)C(=O)O)CC1 | 24.7 | -9.2 | 12.8 | -2.3 | 1.0 | 1.6 | · | ·
Cc1sc2ncnc(NCc3cccs3)c2c1C | 51.8* | -3.6 | 0.8 | 101.0* | -11.2 | 39.5 | 27.6 | ·
CC(C)COCC(CN(Cc1ccccc1)c1ccccc1)N1CCCC1 (stereo unspecified) | 59.9* | 2.2 | -1.6 | 5.8 | 10.2 | · | 33.5 | ·
NNC(=O)c1c(O)c2cccc3c2n(c1=O)CCC3 | 15.7 | -1.6 | 17.5 | -0.9 | 4.8 | 0.4 | · | ·
Cc1csc(NC(=O)C(C)N2C(=O)c3ccccc3S2(=O)=O)n1 (stereo unspecified) | 1.2 | -5.3 | -0.9 | -8.0 | -6.4 | -2.1 | · | ·
CCOC(=O)c1[nH]c2ccc(OC)cc2c1NC(=S)N1CCN(c2cccc(Cl)c2)CC1 | 50.2* | 18.5 | 15.0 | · | · | 3.9 | 21.4 | ·
CCOC(=O)/C=C/S(=O)(=O)c1ccc(NC(C)=O)cc1 | 68.3* | 11.5 | 6.3 | 22.8 | 54.3 | -5.4 | 52.8* | 21.1
COc1ccc(-c2cc(N)n(S(=O)(=O)c3c(F)c(F)c(F)c(F)c3F)n2)cc1OC | 81.4* | 21.6 | 29.4 | 92.9* | 41.5 | 76.1* | 100.0* | -0.7
Cc1ccc(S(=O)(=O)NCC(=O)OCC(=O)N2CC(C)OC(C)C2)cc1 (stereo unspecified) | -2.5 | · | · | -2.3 | -17.0 | · | · | ·
O=C1[C@@H]2Cc3c([nH]c4ccccc34)C(c3ccccc3)N2C(=O)CN1C1CCN(Cc2ccccc2)CC1 (stereo partly specified) | 63.5* | ? | 6.4 | 12.1 | 19.8 | 10.1 | 37.8 | 92.5*
COc1ccc(-n2ncc3c(N4CCCCC4)ncnc32)cc1 | 87.1* | 3.1 | -4.3 | 14.5 | -0.5 | 7.1 | 85.7* | 73.0*
SMILES | Mdm2-MdmX inh | T cruzi inh | SKKanGAS inh | Beta cell apopt | CSC inhib | Calb FLC | Mdm2 MdmX conf | FLuc counter
COc1cc(NC(=O)c2cc(-c3ccc4c(c3)OCO4)on2)cc(OC)c1OC | 59.9* | 58.6* | -1.8 | -4.4 | 53.7 | -11.0 | 42.0* | 39.8*
Cc1ccc(C(=O)Cn2c(=N)n(CCN3CCOCC3)c3ccccc32)cc1 | -11.0 | · | · | -5.5 | -0.3 | · | · | ·
O=C(Nc1ccc(Cl)cc1)Nc1nnc(CSc2ccc(Cl)cc2)s1 | -5.6 | -13.7 | -12.2 | 6.9 | · | -26.3 | · | ·
CCCCn1c(=N)n(CC(O)COc2ccc(C)cc2)c2ccccc21 (stereo unspecified) | 58.0* | 26.9 | 4.1 | 18.5 | 15.7 | -7.0 | 31.1 | ·
CCOC(=O)/C=C1/N(C)c2ccccc2C1(C)C | -11.4 | -6.8 | 12.3 | -2.5 | -10.8 | -7.1 | · | ·
O=S(=O)(Nc1nc2ccccc2nc1Nc1ccc(N2CCOCC2)cc1)c1cc(Cl)ccc1Cl | 68.4* | 50.1 | 40.9 | 84.3* | 86.2* | 5.5 | 29.6 | 73.2*
CCN1C(N(C)CCc2c[nH]c3ccccc23)=N[C@@H](c2cccc(C(F)(F)F)c2)C(C(=O)OC)=C1C | 87.9* | · | · | 7.3 | 67.0 | · | 40.7* | 43.6*
Cc1ccc(NC(=O)c2nc[nH]c2C(=O)NCCN(CCNC(=O)c2[nH]cnc2C(=O)Nc2ccc(C)cc2)CCNC(=O)c2[nH]cnc2C(=O)Nc2ccc(C)cc2)cc1 | 90.4* | · | · | -6.0 | 46.5 | · | 76.0* | 38.2*
Cc1cccc(C(=O)NCC(=O)N2CCCCCCC2)c1 | 2.7 | · | · | -1.2 | -6.9 | · | · | ·
CCCCCCc1cc2cc(/C(N)=N/NC(=O)c3ccncc3)c(=O)oc2cc1O | 65.3* | · | · | 6.0 | 38.9 | · | 18.6 | ·
CN1C(C(=O)Nc2ccc(OC(F)(F)F)cc2)=CC(c2ccc3c(c2)OCO3)=NS1(=O)=O | 15.1 | 4.7 | 23.7 | 0.1 | -1.7 | 2.5 | · | ·
Cc1ccc(CCNC(=O)C2CCCN(S(=O)(=O)N3CC(C)CC(C)C3)C2)cc1 (stereo unspecified) | 37.2 | 13.1 | -0.7 | 0.1 | 0.3 | 3.3 | · | ·
Cc1ccccc1-c1nc2cc(N)ccc2o1 | -75.0 | -11.1 | -9.6 | -4.3 | 4.9 | -21.8 | · | ·
CC1=CC(=Nc2c(C)n(C)n(-c3ccccc3)c2=O)C=C(C)C1=O | 77.4* | -34.7 | 4.2 | · | 12.3 | -3.5 | 26.3 | ·
Cc1ccc(S(=O)(=O)N2CCCCC2CCNC(=O)C(=O)Nc2ccccc2F)cc1 (stereo unspecified) | 51.6* | 11.8 | -2.8 | 7.1 | 38.7 | -0.4 | 74.8* | 54.3*
COC(=O)COc1ccc(NC(=O)Cn2nc(-c3ccccc3)c3ccccc3c2=O)cc1 | 81.5* | 0.5 | -3.8 | -1.7 | 2.8 | 1.6 | 48.9* | 89.3*
